Active and inactive are the calls of the source. How the calls were made is not given here.
Biological target: Muscarinic acetylcholine receptor M1 (Rattus norvegicus) (UniProt P08482)
Assay: ACh response enhancement at rat M1 – CHO cells, selectivity assay for M5 PAM project (AID 651921)
Settings: CHO-K1 rat M1, calcium Fluo-4, ACh EC20; series mostly up to 30 µM
Method in brief: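 Test system: CHO-K1 cell line; Reagent: acetylcholine, EC20; Timing: 1.5 min compound, 50 s agonist, 25 °C; Signal: calcium fluorescence; Evaluation: baseline-normalized signal as percent of maximal acetylcholine response.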

Sequence of Muscarinic acetylcholine receptor M1 (Rattus norvegicus) (P08482 whole entry, looked up): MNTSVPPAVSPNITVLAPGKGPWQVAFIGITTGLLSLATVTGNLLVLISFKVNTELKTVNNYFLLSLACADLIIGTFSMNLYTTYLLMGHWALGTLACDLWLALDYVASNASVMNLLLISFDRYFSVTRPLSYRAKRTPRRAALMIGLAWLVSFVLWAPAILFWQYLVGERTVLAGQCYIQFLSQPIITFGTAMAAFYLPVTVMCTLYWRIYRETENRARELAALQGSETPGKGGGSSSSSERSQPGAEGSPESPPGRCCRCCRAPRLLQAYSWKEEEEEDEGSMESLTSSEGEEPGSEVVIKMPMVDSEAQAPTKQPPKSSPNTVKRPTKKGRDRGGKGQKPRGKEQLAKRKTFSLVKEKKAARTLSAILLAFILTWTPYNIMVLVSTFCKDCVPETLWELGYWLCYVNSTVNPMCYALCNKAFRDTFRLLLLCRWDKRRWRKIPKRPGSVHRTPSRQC

For `O=C1C(=O)N(CCOc2ccccc2)c2ccc(OC(F)(F)F)cc21`, the outcome was “inactive”.

Reference: PubChem BioAssay AID651921 (Vanderbilt Specialized Chemistry Center, 2012)
